Consider one compound from paper PMC2943143 (Biochemical pharmacology, 2010).

Structures are written as SMILES. Entries after “also recorded” stand apart in the source; their conditions may differ.

In one assay the target is human telomerase (Homo sapiens, UniProt O14746). The assay can be described thus: Telomerase assay. In kind it is biochemical. To be noted: highest tested concentration 1 μM, supplemental Fig. S1B.
Assay [1] concerns the target HIV reverse transcriptase. To be noted: read-out: IC50, HIV reverse transcriptase; cited from earlier work.
A further assay has as its target calf thymus TdT (Bos taurus, UniProt P06526). The assay can be described thus: Pol assay, calf TdT. In kind it is biochemical. Conditions: 100 and 1,000 nM PGG, Fig. 1C. A digest of the protocol:
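TdT was assayed with oligo(dT)18 (3′-OH) primer and dTTP substrate. Test compound in sonicated DMSO was preincubated with 0.05 unit enzyme in 50 mM Tris-HCl pH 7.5, 1 mM DTT, 50% glycerol and 0.1 mM EDTA at 0 °C for 10 min. Reaction ran at 37 °C for 60 min. Remaining activity is expressed relative to no-inhibitor control.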

The next assay deals with Taq pol (Thermus aquaticus, UniProt P19821). The assay is described as follows: Pol assay, Taq pol. It counts as biochemical. Conditions: supplemental Fig. S1A. A digest of the protocol:
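Taq polymerase used poly(dA)/oligo(dT)18 (A/T = 2/1) template-primer and dTTP substrate. Test compound in sonicated DMSO was preincubated with enzyme (0.05 unit final) in 50 mM Tris-HCl pH 7.5, 1 mM DTT, 50% glycerol and 0.1 mM EDTA at 0 °C for 10 min. The mixture was then added to standard reaction mix and incubated at 74 °C for 60 min. Activity is given as % of untreated control.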

The target of a further assay is del-1 pol λ (133–575) (Homo sapiens, UniProt Q9UGP5). The assay can be described thus: Pol assay, del-1 pol λ mutant. It counts as biochemical. Conditions: dose-response, Fig. 4B. A digest of the protocol:
(§1)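 Test compound was dissolved in DMSO and sonicated 30 s. It was preincubated with enzyme (0.05 unit final) in 50 mM Tris-HCl pH 7.5, 1 mM DTT, 50% glycerol and 0.1 mM EDTA at 0 °C for 10 min. This was added to each enzyme's standard reaction mix with poly(dA)/oligo(dT)18 (A/T = 2/1) template-primer and dTTP substrate, then incubated at 37 °C for 60 min. Activity is given as % of inhibitor-free control.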

The target of a further assay is Xanthine oxidase. Conditions: read-out: IC50, Xanthine oxidase; cited from earlier work.
Assay [2] deals with Angiotensin converting enzyme. Conditions: read-out: IC50, Angiotensin converting enzyme; cited from earlier work.
In assay [3] the target is HIV-1 reverse transcriptase (Human immunodeficiency virus type 1 group M subtype B, UniProt P04585). The assay is described as follows: HIV-1 reverse transcriptase assay. It counts as biochemical, Human immunodeficiency virus type-1 (HIV-1). Conditions: highest tested concentration 1 μM, supplemental Fig. S1B. A digest of the protocol: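 Recombinant HIV-1 reverse transcriptase used poly(rA)/oligo(dT)18 (A/T = 2/1) template-primer and dTTP substrate. Enzyme (0.05 unit) was preincubated with test compound in sonicated DMSO at 0 °C for 10 min in Tris-HCl pH 7.5/DTT/glycerol/EDTA buffer. Reaction ran at 37 °C for 60 min. Activity is given as % of control.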

The target in the next assay is rat pol β (Rattus norvegicus, UniProt P06766). The assay can be described thus: Pol assay, rat pol β. In kind it is biochemical. Conditions: for Ki: pol β, Dixon plot. A digest of the protocol:
as §1

In another assay the target is HIV integrase. Conditions: read-out: IC50, HIV integrase; cited from earlier work.
Assay [4] deals with calf thymus double-stranded DNA (dsDNA). The assay is described as follows: Thermal transition of DNA. In kind it is binding. Conditions: 15 μM compound, calf thymus dsDNA 6 μg/ml, pH 7.0. A digest of the protocol:
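Calf thymus dsDNA (6 μg/ml) in 0.1 M sodium phosphate pH 7.0 with 1% DMSO was tested with or without test compound, with ethidium bromide as intercalator control. Samples were equilibrated at 78 °C for 10 min, then raised 1 °C every 2 min. Absorbance was recorded on a spectrophotometer with a thermoelectric cell holder, and compound-only absorbance was subtracted to give Tm.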

The mark [5] stands for this setting: unchanged at 30, 60 and 90 nM PGG.

calf thymus TdT, sequence (P06526 whole entry): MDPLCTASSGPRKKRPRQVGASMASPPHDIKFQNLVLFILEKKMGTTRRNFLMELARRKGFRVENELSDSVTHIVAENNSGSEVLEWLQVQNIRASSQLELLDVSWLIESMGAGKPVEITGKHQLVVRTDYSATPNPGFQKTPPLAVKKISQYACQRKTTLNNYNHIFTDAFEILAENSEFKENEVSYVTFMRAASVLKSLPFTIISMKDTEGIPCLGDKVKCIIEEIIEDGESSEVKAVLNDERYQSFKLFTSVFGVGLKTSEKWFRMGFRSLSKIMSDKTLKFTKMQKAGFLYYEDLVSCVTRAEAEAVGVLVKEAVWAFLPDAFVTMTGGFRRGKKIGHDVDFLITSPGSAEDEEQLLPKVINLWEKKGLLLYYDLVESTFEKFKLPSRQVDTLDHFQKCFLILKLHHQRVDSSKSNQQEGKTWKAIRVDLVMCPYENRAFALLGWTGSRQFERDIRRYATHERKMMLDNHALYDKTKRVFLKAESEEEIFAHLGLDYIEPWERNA
Taq pol, sequence (P19821 whole entry): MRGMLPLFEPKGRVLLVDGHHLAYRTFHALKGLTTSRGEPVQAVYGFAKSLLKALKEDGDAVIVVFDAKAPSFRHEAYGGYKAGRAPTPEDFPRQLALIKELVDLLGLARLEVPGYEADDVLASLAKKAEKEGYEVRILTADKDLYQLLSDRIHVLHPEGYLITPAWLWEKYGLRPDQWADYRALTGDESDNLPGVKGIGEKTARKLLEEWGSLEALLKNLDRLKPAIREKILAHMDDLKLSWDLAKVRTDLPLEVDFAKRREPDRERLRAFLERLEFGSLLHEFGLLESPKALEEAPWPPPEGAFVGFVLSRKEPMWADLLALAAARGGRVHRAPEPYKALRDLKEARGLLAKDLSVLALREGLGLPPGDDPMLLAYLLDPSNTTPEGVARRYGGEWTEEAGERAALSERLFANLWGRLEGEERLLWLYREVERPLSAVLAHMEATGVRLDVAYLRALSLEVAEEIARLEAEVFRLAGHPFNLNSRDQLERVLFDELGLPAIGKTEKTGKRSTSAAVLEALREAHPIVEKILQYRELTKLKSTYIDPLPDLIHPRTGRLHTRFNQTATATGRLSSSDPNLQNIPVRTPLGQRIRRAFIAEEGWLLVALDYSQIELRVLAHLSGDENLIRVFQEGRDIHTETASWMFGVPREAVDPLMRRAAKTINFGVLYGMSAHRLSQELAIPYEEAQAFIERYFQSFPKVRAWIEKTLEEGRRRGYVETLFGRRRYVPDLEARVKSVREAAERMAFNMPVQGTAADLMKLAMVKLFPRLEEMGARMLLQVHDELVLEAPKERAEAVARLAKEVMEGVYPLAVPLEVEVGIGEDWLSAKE
human telomerase, sequence (O14746 whole entry): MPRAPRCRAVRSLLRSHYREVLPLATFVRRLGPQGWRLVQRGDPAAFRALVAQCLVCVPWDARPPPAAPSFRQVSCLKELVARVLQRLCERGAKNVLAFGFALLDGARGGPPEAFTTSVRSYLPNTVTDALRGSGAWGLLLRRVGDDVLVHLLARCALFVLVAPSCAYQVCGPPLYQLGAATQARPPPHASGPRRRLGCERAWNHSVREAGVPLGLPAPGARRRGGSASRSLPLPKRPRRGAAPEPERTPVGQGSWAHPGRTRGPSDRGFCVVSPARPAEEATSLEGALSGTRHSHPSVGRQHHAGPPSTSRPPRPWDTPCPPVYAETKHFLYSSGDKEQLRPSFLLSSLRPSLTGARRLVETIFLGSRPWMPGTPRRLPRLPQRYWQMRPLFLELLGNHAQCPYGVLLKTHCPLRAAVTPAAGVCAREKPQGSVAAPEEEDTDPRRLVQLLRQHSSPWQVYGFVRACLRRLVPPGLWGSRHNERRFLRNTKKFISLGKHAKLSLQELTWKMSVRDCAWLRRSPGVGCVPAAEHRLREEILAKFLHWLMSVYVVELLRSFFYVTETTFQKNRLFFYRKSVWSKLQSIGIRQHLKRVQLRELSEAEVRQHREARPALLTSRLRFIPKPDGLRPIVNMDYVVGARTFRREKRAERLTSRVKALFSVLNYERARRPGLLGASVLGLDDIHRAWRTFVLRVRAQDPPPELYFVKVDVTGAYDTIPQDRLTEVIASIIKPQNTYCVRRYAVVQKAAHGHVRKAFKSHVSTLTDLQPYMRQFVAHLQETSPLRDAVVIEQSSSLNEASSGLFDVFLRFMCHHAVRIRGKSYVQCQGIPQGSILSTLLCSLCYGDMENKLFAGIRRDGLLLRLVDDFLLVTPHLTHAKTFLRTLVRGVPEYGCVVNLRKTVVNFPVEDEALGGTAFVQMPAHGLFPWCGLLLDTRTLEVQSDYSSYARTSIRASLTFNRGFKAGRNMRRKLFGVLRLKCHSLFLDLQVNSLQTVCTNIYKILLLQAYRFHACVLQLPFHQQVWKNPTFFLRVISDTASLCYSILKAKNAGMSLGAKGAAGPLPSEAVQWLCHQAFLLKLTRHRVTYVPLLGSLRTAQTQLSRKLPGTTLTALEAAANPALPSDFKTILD
del-1 pol λ (133–575), sequence (Q9UGP5 133-575): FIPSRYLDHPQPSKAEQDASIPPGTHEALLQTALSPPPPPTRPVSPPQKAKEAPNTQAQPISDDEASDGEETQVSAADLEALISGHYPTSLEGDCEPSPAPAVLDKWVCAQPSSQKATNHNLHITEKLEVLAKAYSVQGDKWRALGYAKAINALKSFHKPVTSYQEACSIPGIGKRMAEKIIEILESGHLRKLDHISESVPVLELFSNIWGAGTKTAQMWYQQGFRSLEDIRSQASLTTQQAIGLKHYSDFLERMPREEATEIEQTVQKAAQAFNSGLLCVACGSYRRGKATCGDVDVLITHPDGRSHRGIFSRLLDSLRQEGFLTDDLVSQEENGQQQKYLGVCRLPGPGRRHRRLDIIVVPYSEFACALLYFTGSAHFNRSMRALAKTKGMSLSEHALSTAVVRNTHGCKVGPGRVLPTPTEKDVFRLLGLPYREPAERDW

With `O=C(OC[C@H]1O[C@@H](OC(=O)c2cc(O)c(O)c(O)c2)[C@H](OC(=O)c2cc(O)c(O)c(O)c2)[C@@H](OC(=O)c2cc(O)c(O)c(O)c2)[C@@H]1OC(=O)c1cc(O)c(O)c(O)c1)c1cc(O)c(O)c(O)c1` [PGG, 1,2,3,4,6-penta-O-galloyl-β-D-glucose], at human telomerase, the “effect on human telomerase activity” value is “did not suppress”. Moreover, the IC50 in [1] was above 100 µM; at Xanthine oxidase it was 3.2 µM; in [2], 73.1 µM; on rat pol β (IC50, pol β, poly(dA)/oligo(dT)18 and dTTP, 0.05 unit enzyme), 0.108 to 0.16 µM; on HIV integrase it was 13.7 µM. Besides, the “effect on TdT activity” value on calf thymus TdT is “not affected; also recorded: not sensitive”. The “effect on Taq pol activity” value on Taq pol is given as “not influenced”. For the same compound, the “inhibition of del-1 pol λ activity” value at del-1 pol λ (133–575) is given as “dose-dependently inhibited”. Besides, the “effect on HIV-1 reverse transcriptase activity” value in [3] is “did not suppress”. Also, the values for the Ki on rat pol β (for the DNA template-primer) and on rat pol β (for the dNTP substrate) were 0.0201 µM and 0.0238 µM, respectively. The “effect of 0.05% NP-40 on the inhibitory effect on pol β” value on rat pol β (PGG 100 nM and 200 nM, supplemental Table S1) was “not reversed”. Also, at rat pol β (double reciprocal plots), the “Mode of Inhibition, pol β, DNA template-primer” value was “competitively; also recorded: Competitive for DNA template-primer”. Also, the “Mode of Inhibition, pol β, dNTP” value at rat pol β (double reciprocal plots) is “competitively; also recorded: Competitive for dNTP”. Besides, the “effect of poly(rC) or BSA on the inhibitory effect on pol β” value on rat pol β (poly(rC) 50 μM, BSA 200 μg/ml) is given as “neither poly(rC) nor BSA influenced”. Moreover, at rat pol β (setting [5]), the “apparent Vmax of pol β, DNA template-primer” value is given as 111 pmol/h. Besides, the “apparent Vmax of pol β, dNTP substrate” value on rat pol β (setting [5]) came to 62.5 pmol/h. Moreover, the “effect on melting temperature (Tm) / thermal transition of dsDNA” value in assay [4] was “no effect”.

As usually defined, the IC50 is the midpoint of a concentration-inhibition curve. The Ki is the dissociation constant of the complex between target and ligand, obtained from inhibition or displacement. A high value points to weaker binding.
